Laboratory results published in ChEMBL document CHEMBL1130267, “Regulation of retinoidal actions by diazepinylbenzoic acids. Retinoid synergists which activate the RXR-RAR heterodimers” (J Med Chem, 1997).
Each block holds one compound with its values, some of them ahead of it.

Assays:
[1] = target: T1, Retinoic acid receptor alpha (Homo sapiens, UniProt P10276); test: Synergistic activity towards retinoic acid receptor-alpha
T1 sequence (P10276 whole entry): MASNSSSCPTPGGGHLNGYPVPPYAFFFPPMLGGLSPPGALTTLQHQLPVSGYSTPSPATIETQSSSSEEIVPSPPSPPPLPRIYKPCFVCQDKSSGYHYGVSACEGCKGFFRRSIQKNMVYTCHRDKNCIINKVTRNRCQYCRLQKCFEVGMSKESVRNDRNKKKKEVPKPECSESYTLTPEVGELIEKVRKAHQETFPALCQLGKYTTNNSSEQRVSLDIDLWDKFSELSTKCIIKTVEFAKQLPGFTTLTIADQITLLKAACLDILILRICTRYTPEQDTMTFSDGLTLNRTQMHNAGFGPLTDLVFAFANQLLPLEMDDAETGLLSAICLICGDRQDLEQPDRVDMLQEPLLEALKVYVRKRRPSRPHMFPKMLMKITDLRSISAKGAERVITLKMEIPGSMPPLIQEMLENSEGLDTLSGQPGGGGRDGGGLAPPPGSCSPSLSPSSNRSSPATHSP
Procedure, shortened: (§1)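 Competitive nitrocellulose filter binding to recombinant RARα ligand-binding domain fused to maltose-binding protein, using 8 nM [³H]Am80 as tracer. IC50 for displacement of specific binding was converted to Ki by Ki = IC50/(1 + [L]/Kd).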

HL-60 [2] = test: Concentration which reduces by half the percentage of differentiated HL-60 cells induced by 1 x 10e-9 M Am80.; format: functional, cell-based; conditions: Homo sapiens
Procedure, shortened: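 Antagonism in HL-60 cells cotreated with 1 × 10^-9 M Am80 for 4 days, with Am80 alone and test compound alone run in parallel. Cells were seeded at about 8 × 10⁴/mL in RPMI1640/5% FBS, and compounds came from 2 mM ethanol stocks (final ethanol <0.5%). NBT reduction (0.2% NBT, 200 ng/mL TPA, 20 min, 37 °C) was counted on ≥200 cells. IC50 is the concentration halving the % of differentiated cells. Run at least twice.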

[3] = target: T2, Retinoic acid receptor RXR-alpha (Homo sapiens, UniProt P19793); test: Synergistic activity towards retinoid X receptor-alpha
T2 sequence (P19793 whole entry): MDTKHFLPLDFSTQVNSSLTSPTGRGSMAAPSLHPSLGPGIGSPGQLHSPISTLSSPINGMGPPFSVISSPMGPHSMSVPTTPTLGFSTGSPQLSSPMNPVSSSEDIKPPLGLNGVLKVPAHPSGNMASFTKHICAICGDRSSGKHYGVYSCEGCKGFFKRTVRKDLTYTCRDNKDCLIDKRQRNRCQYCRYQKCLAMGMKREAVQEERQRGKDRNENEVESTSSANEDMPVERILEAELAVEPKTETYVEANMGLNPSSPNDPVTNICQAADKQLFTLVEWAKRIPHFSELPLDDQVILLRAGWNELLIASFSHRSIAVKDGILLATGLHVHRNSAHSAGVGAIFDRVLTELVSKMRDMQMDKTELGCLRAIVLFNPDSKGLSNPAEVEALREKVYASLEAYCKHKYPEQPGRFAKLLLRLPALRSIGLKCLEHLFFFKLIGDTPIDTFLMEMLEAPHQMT

[4] = target: T3, Retinoic acid receptor RXR-beta (Homo sapiens, UniProt P28702); test: Synergistic activity towards retinoid X receptor-beta
T3 sequence (P28702 whole entry): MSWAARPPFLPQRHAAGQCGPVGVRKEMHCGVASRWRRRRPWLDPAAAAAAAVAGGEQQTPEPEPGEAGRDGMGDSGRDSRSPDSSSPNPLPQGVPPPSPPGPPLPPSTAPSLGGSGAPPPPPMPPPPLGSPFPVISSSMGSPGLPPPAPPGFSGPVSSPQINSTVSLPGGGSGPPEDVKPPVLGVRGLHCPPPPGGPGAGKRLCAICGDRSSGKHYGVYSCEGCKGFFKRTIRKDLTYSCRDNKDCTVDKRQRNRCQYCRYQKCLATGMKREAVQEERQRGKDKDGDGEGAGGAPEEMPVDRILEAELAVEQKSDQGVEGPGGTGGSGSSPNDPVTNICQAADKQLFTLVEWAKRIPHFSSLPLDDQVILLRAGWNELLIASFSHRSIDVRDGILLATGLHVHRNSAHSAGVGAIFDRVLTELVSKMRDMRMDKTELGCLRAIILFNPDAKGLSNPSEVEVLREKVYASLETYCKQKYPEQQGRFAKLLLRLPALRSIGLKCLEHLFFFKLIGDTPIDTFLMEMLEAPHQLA

[5] = target: T4, Retinoic acid receptor beta (Homo sapiens, UniProt P10826); test: Synergistic activity towards retinoic acid receptor-beta
T4 sequence (P10826 whole entry): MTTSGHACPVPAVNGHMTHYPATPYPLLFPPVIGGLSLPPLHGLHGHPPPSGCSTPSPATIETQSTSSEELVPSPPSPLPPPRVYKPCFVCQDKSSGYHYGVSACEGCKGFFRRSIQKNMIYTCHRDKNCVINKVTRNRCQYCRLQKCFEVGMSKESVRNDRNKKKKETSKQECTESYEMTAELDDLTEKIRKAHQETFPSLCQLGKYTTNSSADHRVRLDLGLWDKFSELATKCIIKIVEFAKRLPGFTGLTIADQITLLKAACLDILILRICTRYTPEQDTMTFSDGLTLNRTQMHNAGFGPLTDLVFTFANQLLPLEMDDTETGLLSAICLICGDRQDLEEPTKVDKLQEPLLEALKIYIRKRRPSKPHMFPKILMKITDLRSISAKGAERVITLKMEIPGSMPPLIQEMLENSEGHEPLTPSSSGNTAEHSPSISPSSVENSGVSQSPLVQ
Procedure, shortened: (§2)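 Filter binding competition on the MBP-fused RARβ ligand-binding domain against 20 nM [³H]Am80. The IC50 for halving specific binding was converted to Ki via Ki = IC50/(1 + [L]/Kd).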

[6] = target: T5, Retinoic acid receptor RXR-gamma (Homo sapiens, UniProt P48443); test: Synergistic activity towards retinoid X receptor-gamma
T5 sequence (P48443 whole entry): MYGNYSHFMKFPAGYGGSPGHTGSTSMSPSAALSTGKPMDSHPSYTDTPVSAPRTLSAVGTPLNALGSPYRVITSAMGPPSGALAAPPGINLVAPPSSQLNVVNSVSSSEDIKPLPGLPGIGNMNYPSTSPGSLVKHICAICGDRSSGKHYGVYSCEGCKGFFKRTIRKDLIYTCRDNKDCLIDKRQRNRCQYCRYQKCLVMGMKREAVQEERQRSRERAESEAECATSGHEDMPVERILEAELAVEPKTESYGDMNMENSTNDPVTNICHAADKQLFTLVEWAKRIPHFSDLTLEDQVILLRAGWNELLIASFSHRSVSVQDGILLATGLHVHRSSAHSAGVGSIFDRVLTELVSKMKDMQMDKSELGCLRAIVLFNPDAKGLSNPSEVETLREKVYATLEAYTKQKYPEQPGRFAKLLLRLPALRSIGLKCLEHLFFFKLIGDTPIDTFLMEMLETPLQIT

HL-60 [7] = test: Concentration which reduces by half the percentage of differentiated HL-60 cells; Inactive at 1 x 10e-6 M; format: functional, cell-based, Homo sapiens
HL-60 [8] = test: Concentration of a compound which induces HL-60 cell differentiation to the extent of 50%; inactive below 1.0E-6M test compound; format: functional, cell-based, Homo sapiens
[9] = target: T1, Retinoic acid receptor alpha; test: Antagonistic activity towards retinoic acid receptor-alpha; format: functional; procedure, shortened: as §1
[10] = target: T4, Retinoic acid receptor beta; test: Antagonistic activity towards retinoic acid receptor-beta; format: functional; procedure, shortened: as §2
[11] = target: T6, Retinoic acid receptor gamma (Homo sapiens, UniProt P13631); test: Antagonistic activity towards retinoic acid receptor-gamma; format: functional
T6 sequence (P13631 whole entry): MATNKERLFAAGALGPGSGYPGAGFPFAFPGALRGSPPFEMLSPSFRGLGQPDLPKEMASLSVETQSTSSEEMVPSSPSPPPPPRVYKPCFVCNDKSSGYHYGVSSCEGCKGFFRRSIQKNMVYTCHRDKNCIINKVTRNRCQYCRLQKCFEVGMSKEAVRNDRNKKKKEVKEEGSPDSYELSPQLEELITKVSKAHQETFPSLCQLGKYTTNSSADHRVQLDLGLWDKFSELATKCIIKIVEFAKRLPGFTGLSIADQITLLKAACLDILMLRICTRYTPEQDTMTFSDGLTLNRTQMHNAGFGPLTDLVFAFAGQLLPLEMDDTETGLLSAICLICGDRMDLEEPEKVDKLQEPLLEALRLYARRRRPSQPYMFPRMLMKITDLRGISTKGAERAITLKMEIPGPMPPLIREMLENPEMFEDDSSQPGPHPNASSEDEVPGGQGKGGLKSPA
Procedure, shortened: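 Recombinant RARγ in a nitrocellulose filter competitive binding assay with 4 nM [³H]-9-cis-retinoic acid (diluted with cold ligand to 8 Ci/mmol). Ki = IC50/(1 + [L]/Kd).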

[12] = target: T2, Retinoic acid receptor RXR-alpha; test: Antagonistic activity towards retinoid X receptor-alpha; format: functional
[13] = target: T3, Retinoic acid receptor RXR-beta; test: Antagonistic activity towards retinoid X receptor-beta; format: functional
[14] = target: T5, Retinoic acid receptor RXR-gamma; test: Antagonistic activity towards retinoid X receptor-gamma; format: functional

Structure (SMILES): CC1c2ccccc2N=C(c2ccc(C(=O)O)cc2)c2cc3c(cc21)C(C)(C)CCC3(C)C (centres undefined)
Ki [1]: 2000 nM

Structure (SMILES): CN1c2cc3c(cc2N=C(c2ccc(C(=O)O)cc2)c2cc4c(cc21)C(C)(C)CCC4(C)C)C(C)(C)CCC3(C)C
IC50 (HL-60 [2]): 830 nM

Structure (SMILES): CC1(C)CCC(C)(C)c2cc3c(cc21)Oc1ccccc1N=C3c1ccc(C(=O)O)cc1
Ki [3]: 3800 nM
Ki [4]: 1200 nM
Ki [5]: 320 nM
Ki [1]: 980 nM
Ki [6]: 2100 nM

Structure (SMILES): CN1c2cc3c(cc2N=C(c2ccc(C(=O)O)cc2)c2ccc4cc5ccccc5cc4c21)C(C)(C)CCC3(C)C
IC50 (HL-60 [2]): 320 nM

Structure (SMILES): CC1(C)CCC(C)(C)c2cc3c(cc21)Sc1ccccc1N=C3c1ccc(C(=O)O)cc1
Ki [3]: 900 nM
Ki [4]: 400 nM
Ki [5]: 320 nM
Ki [1]: 900 nM
Ki [6]: 620 nM

Structure (SMILES): CC1(C)CCC(C)(C)c2cc3c(cc21)NC(=O)CN=C3c1ccc(C(=O)O)cc1
EC50 (HL-60 [8]): Not Active

Structure (SMILES): CC1(C)CCC(C)(C)c2cc3c(cc21)Cc1ccccc1N=C3c1ccc(C(=O)O)cc1
Ki [3]: 1800 nM
Ki [4]: 790 nM
Ki [5]: 810 nM
Ki [1]: 1600 nM
Ki [6]: 1000 nM

Structure (SMILES): CCCCCCCN1c2cc3c(cc2N=C(c2ccc(C(=O)O)cc2)c2ccccc21)C(C)(C)CCC3(C)C
IC50 (HL-60 [2]): 210 nM

Structure (SMILES): CN1c2cc3c(cc2N=C(c2ccc(C(=O)O)cc2)c2c1c1ccccc1c1ccccc21)C(C)(C)CCC3(C)C
IC50 (HL-60 [2]): 350 nM

The next lines start with the values.

IC50 (HL-60 [7]): Not Active
Structure (SMILES): CN1c2ccc(C34CC5CC(CC(C5)C3)C4)cc2N=C(c2ccc(C(=O)O)cc2)c2ccccc21

EC50 (HL-60 [8]): Not Active
Structure (SMILES): CN1c2ccccc2N=C(c2ccc(C(=O)O)cc2)c2cc(C(C)(C)C)ccc21

IC50 (HL-60 [2]): > 1000 nM
Structure (SMILES): CN1c2ccc(C(C)(C)C)cc2N=C(c2ccc(C(=O)O)cc2)c2ccccc21

Ki [9]: 1400 nM
IC50 (HL-60 [2]): 150 nM
Ki [10]: 220 nM
Structure (SMILES): CN1c2cc3c(cc2N=C(c2ccc(C(=O)O)cc2)c2ccccc21)C(C)(C)CCC3(C)C

IC50 (HL-60 [7]): Not Active
Structure (SMILES): CC(C)c1cc2c(cc1C(C)C)N(C)c1ccccc1C(c1ccc(C(=O)O)cc1)=N2

EC50 (HL-60 [8]): Not Active
Structure (SMILES): CN1c2ccccc2N=C(c2ccc(C(=O)O)cc2)c2ccccc21

EC50 (HL-60 [8]): Not Active
Structure (SMILES): CN1c2ccccc2N=C(c2ccc(C(=O)O)cc2)c2cc(-c3ccccc3)ccc21

Ki [11]: 490 nM
Ki [12]: 3800 nM
Ki [13]: 1700 nM
Ki [9]: 1300 nM
Ki [14]: 1500 nM
IC50 (HL-60 [2]): 36 nM
Ki [10]: 500 nM
Structure (SMILES): CN1c2cc3c(cc2N=C(c2ccc(C(=O)O)cc2)c2ccc4ccccc4c21)C(C)(C)CCC3(C)C

IC50 (HL-60 [2]): 130 nM
Structure (SMILES): CCCN1c2cc3c(cc2N=C(c2ccc(C(=O)O)cc2)c2ccccc21)C(C)(C)CCC3(C)C

IC50 (HL-60 [2]): 120 nM
Structure (SMILES): CN1c2cc3c(cc2N=C(c2ccc(C(=O)O)cc2)c2c1ccc1ccccc21)C(C)(C)CCC3(C)C

EC50 (HL-60 [8]): Not Active
Structure (SMILES): CN1c2ccccc2N=C(c2ccc(C(=O)O)cc2)c2cc(Br)ccc21

Ki [3]: 1900 nM
Ki [4]: 640 nM
Ki [5]: 680 nM
Ki [6]: 1000 nM
Structure (SMILES): CN1c2ccccc2N=C(c2ccc(C(=O)O)cc2)c2cc3c(cc21)C(C)(C)CCC3(C)C
